Screens from PubChem BioAssay.
An excerpt weighted towards active compounds, which were near 1.6% of everything screened.
ABHD5 PLIN5 PPI – inhibitors of human ABHD5-perilipin-5 interaction | Q00G26+Q8WTS1 | 360,000 tested, 0.78% active | inhibition, % at 4 µM | Split G. princeps luciferase complementation, luminescence, 4 h;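 active means inhibition above the mean inhibition across every tested compound plus 3 SD, cut at about 22% in these data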;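 further: 0% = DMSO only wells and the 100% control is not disclosed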
NOD2-RIPK2 inh – NOD2-RIPK2 protein interaction inhibition; AID 624267; O43353; CHO BLA complementation NOD2-RIPK2, CCF4 ratio; inhibition, % at 4.98 µM; 360,000 tested, 0.38% active; in the data active means inhibition above about 21%;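 further: 0% = vehicle only and 100% = reference blocker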
TLR4-MyD88 BLA – inhibitors of human TLR4-MyD88 binding. HeLa CL3-4 TLR4/MyD88 BLA complementation, FRET ratio. inhibition, % at 8.4 µM. 200,000 tested, 0.18% active. AID 861; in the data active means inhibition above about 25%;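 further: 0% = vehicle and 100% = reference inhibitor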
Dynein transport – dynein cargo transport inhibition. 3617.4 mouse cells, GR-EGFP nuclear translocation imaging; test concentration mostly 20 µM; stimulated with dexamethasone, 1 µM; stronger effect = lower value. z-score, hits read low. 220,000 tested, 0.47% active;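 active means plate z-score of nuclear minus cytoplasmic receptor signal below a set negative limit, without overly bright fluorescence or cell loss, cut at about -3.5 in these data, passing the limit was not always enough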;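 further: z-score of nuclear minus cytoplasmic ring GR-EGFP intensity difference per well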
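Medium: Induction medium lacking tetracycline, stripped serum | Probe or stimulus: 1.0 µM final dexamethasone stimulus | Schedule: 48 h induction, then 1 h compound, then 30 min agonist, 37 °C | Signal: Automated 10x imaging of fixed Hoechst-stained cells | Evaluation: Per-cell GR-EGFP intensity, nucleus versus surrounding cytoplasmic ring, well-averaged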
Beta2AR agonist – human beta-2 adrenergic receptor agonism by FAP; response, % (no concentration beside the values); AID 504454; 340,000 tested, 0.43% active; P07550; Am2.2-beta2AR cells, FAP receptor internalization, flow cytometry;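 active means response above a set limit, near 3 SD of response in nonfluorescent compounds, cut at about 42% in these data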
TLR9-MyD88 block – blocks human TLR9 binding to MyD88; inhibition, % at 4.98 µM; CHO BLA complementation TLR9-MyD88, CCF4 FRET ratio; Q9NR96+Q99836; 340,000 tested, 0.21% active;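 active means inhibition above the mean over all tested compounds plus 3 SD, cut at about 21% in these data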;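 further: 0% = DMSO only wells and 100% = clavulanate BLA inhibitor control wells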
Dynein inh conf – dynein cargo transport inhibition, confirmation; shares compounds with Dynein transport; 3617.4 GR-EGFP nuclear translocation imaging, dexamethasone-induced; calls only at 20 µM; 1,000 tested, 69% active; AID 463116;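 active means inhibition of receptor movement into the nucleus at or above a set limit in both runs, with normal cell brightness and cell count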;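 further: dexamethasone at 1 µM final in well for 30 min; nuclear minus cytoplasmic GR-EGFP mean intensity difference in channel 2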
Active calls of the source: *; i = inactive; / = no result shown; + = active, no number.

SMILES	ABHD5 PLIN5 PPI	NOD2-RIPK2 inh	TLR4-MyD88 BLA	Dynein transport	Beta2AR agonist	TLR9-MyD88 block	Dynein inh conf
O=C(COC(=O)c1ccc(O)cc1)c1ccc(S(=O)(=O)N2CCCCC2)cc1	2	-7	/	/	7	-2	/
CCOc1ccc(N2C(=O)CC(Sc3nc4ccc(OCC)cc4s3)C2=O)cc1 (configuration not stated)	2	2	-8	-0.36	-1	-6	/
O=c1c(Cl)c(Cl)cnn1Cc1nnc(-c2ccc(Cl)cc2)o1	12	20	5	-4.8*	21	20	+
O=[N+]([O-])c1ccc(Cl)cc1Sc1nc2ccccc2o1	4	0	7	-1.2	-28	-7	/
Cc1[nH]n(-c2ncc(-c3ccc(Cl)cc3)s2)c(=O)c1C(c1ccc(Cl)cc1)C(C#N)C#N (configuration not stated)	0	0	-9	-3.6*	17	-8	+
CCCn1c(/C=C/c2ccccc2)nc2ccccc21	-6	0	0	-0.37	4	-3	/
CCCC1NC(=O)c2cc3ccccc3cc2-n2c1nc1cc(Cl)ccc1c2=O (configuration not stated)	6	1	/	/	/	-6	/
O=C(NCCc1ccc(C(F)(F)F)cc1)C1CCC(=O)N(CCc2cccc(F)c2)C1 (configuration not stated)	3	-7	/	/	2	-2	/
COc1ccccc1CN1CC(C(=O)N(C)CCc2ccccn2)CCC1=O (configuration not stated)	-6	-8	/	/	/	-3	/
NC(=O)c1ccc(NC(=O)CSC2=Nc3ccccc3C3CC=NN23)cc1 (configuration not stated)	-19	-4	7	-4.2*	6	-2	i
Clc1ncnc2scc(-c3ccc(Br)cc3)c12	1	7	1	-4.5*	6	-4	+
CCNc1ccc(Br)cc(C(=O)/C=C/c2ccc(Cl)cc2Cl)c1=O	47*	7	1	-5.4	-97	11	+
CCOn1c(=O)c(-c2ccc(OC)c(OC)c2)[n+]([O-])c2ccccc21	5	-3	-7	-3.7*	-3	-11	i
CC(C)OCCCn1c(=NC(=O)c2ccncc2)c(C#N)cc2c(=O)n3ccccc3nc21	1	0	-36	1.1	13	-12	/
O=C(Oc1ccc(Br)cc1C(=S)N1CCOCC1)c1ccc([N+](=O)[O-])cc1[N+](=O)[O-]	7	-1	/	/	11	1	/
COC(=O)c1cc(=O)n(CCc2ccc(OC)c(OC)c2)c(=Nc2ccc(F)c(Cl)c2)s1	5	-4	15	-4*	22	2	+
CCCCc1c(C)c(C#N)c2nc3ccccc3n2c1Cl	/	/	-1	-5.2*	/	/	+
CCOc1ccc2nc(SC3CC(=O)N(c4ccc(OC)cc4OC)C3=O)sc2c1 (configuration not stated)	-7	-3	9	-4.9*	1	-19	+
O=C(Nc1ccc2oc(-c3cccnc3)nc2c1)c1cccnc1	-2	-3	7	0.2	-3	-1	/
CC(C)N1CC=C2C(C#N)=C(N)C(C#N)(C#N)C(c3ccccc3)C2C1 (configuration not stated)	-8	4	-4	-3	1	-8	/
CCOC(=O)c1c(-c2ccccc2)csc1NC(=O)/C(C#N)=C/c1ccc(O)c(OC)c1	4	9	17	-4.7*	/	19	+
CCc1nc(N2CCN(C(=S)NCCCOC)CC2)c2c3c(sc2n1)CCCC3	2	5	/	/	10	-1	/
OC1(c2ccccc2)CNCCc2ccccc21 (configuration not stated)	-5	2	/	/	1	-8	/
COC(=O)c1cc(=O)n(Cc2cccs2)c(=Nc2ccccc2)s1	18	-3	/	-4.4*	21	11	+
COc1ccccc1C(=O)NCCC(=O)Nc1ncccc1O	-4	4	/	/	-12	0	/
CCOc1cc(/C=C2\C(=O)N(CCc3ccc(OC)c(OC)c3)C(C)=C2C(=O)OC)ccc1O	21	-3	-2	-4*	6	-1	i
